Data reported in ChEMBL document CHEMBL2390869, “Evolution of novel tricyclic CRTh2 receptor antagonists from a (E)-2-cyano-3-(1H-indol-3-yl)acrylamide scaffold” (Bioorg Med Chem Lett, 2013).
In brackets after ≈: the same amount, converted by molar mass. One block for each compound: values may come before it.

What was measured:
[1] = Oral bioavailability in Wistar rat at 10 mg/kg; assay type: ADME, organism-based; details: in vivo
Procedure, shortened: (§1)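 Single doses given to three male Wistar rats per route: 10 mg/kg orally and 1 mg/kg intravenously, as a solution in 20% propyleneglycol/80% buffer. Plasma PK parameters were derived. CL, terminal T1/2 and Vss come from the intravenous arm. AUC0–last comes from the oral arm.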

[2] = Volume of distribution at steady state in Wistar rat at 10 mg/kg, po and 1 mg/kg, iv; assay type: ADME, organism-based; details: in vivo, read-out: Vdss; procedure, shortened: as §1
[3] = Terminal half life in Wistar rat at 10 mg/kg, po and 1 mg/kg, iv; assay type: ADME, organism-based; details: in vivo, read-out: beta t1/2 (converted); procedure, shortened: as §1
[4] = Clearance in Wistar rat at 10 mg/kg, po and 1 mg/kg, iv; assay type: ADME, organism-based; details: in vivo; procedure, shortened: as §1
[5] = Cmax in Wistar rat at 10 mg/kg, po and 1 mg/kg, iv; assay type: ADME, organism-based; details: in vivo; procedure, shortened: as §1
[6] = AUC (0 to last) in Wistar rat at 10 mg/kg, po; assay type: ADME, organism-based; parameters: time 0 - last, dose 10 mg/kg, route oral; details: plasma; procedure, shortened: as §1
[7] = Stability in simulated intestinal fluid after 4 hrs by LC/MS analysis; assay type: physicochemical; details: read-out: Stability
Procedure, shortened: (§2)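 Compound incubated in simulated gastric fluid for 1 h or simulated intestinal fluid for 4 h. Unchanged parent recovered and measured by LC–MS, expressed as % parent.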

[8] = Stability in simulated gastric fluid after 1hr by LC/MS analysis; assay type: physicochemical; details: read-out: Stability; procedure, shortened: as §2
[9] = Solubility of the compound in buffer at pH 4; assay type: physicochemical
Procedure, shortened: (§3)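 Solubility measured in buffered aqueous solution at pH 4 and pH 7, and in water, where the final pH of the aqueous solution was 4.6.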

[10] = Solubility of the compound in buffer at pH 7; assay type: physicochemical; procedure, shortened: as §3
[11] = Aqueous solubility of the compound in water at pH 4.6; assay type: physicochemical; procedure, shortened: as §3
[12] = Metabolic stability in human plasma assessed as compound remaining after 4 hrs; assay type: ADME, cell-free; details: read-out: Stability
Procedure, shortened: (§4)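 Compound incubated in rat and human plasma for up to 4 h. Unchanged parent quantified by LC–MS, reported as % parent remaining at 4 h plus elimination half-life.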

[13] = Metabolic stability in rat plasma assessed as compound remaining after 4 hrs; assay type: ADME, cell-free; details: read-out: Stability; procedure, shortened: as §4
Cytochrome P450 2D6 = Cytochrome P450 2D6 (Homo sapiens, UniProt P10635); assay: Inhibition of CYP2D6 (unknown origin); assay type: ADME
Cytochrome P450 2D6, sequence (P10635 whole entry): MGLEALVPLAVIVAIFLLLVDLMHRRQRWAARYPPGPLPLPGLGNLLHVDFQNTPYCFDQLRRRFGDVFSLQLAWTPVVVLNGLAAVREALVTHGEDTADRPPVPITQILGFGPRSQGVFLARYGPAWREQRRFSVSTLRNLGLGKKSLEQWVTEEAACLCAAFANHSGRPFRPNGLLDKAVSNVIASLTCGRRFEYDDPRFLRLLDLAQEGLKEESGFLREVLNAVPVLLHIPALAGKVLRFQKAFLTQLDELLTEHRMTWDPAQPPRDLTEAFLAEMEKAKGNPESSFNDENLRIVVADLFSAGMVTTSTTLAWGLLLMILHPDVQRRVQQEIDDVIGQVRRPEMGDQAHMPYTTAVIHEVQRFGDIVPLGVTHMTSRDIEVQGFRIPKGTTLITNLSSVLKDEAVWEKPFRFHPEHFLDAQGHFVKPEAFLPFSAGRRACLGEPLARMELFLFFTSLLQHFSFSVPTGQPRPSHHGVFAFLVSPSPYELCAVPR

Cytochrome P450 3A4 = Cytochrome P450 3A4 (Homo sapiens, UniProt P08684); assay: Inhibition of CYP3A4 (unknown origin); assay type: ADME
Cytochrome P450 3A4, sequence (P08684 whole entry): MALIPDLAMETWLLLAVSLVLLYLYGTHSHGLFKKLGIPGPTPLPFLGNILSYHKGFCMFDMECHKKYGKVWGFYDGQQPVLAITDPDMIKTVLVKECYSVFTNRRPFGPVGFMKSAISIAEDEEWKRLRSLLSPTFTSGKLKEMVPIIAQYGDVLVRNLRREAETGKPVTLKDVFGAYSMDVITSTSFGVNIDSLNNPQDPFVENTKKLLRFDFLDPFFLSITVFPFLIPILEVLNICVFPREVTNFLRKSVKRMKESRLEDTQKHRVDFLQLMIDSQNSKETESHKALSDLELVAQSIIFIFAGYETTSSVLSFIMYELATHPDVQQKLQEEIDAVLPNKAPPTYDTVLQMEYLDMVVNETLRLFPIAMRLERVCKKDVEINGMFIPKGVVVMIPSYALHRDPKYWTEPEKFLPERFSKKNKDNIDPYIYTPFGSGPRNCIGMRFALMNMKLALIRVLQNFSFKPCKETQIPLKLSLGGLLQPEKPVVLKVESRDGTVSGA

Cytochrome P450 2C9 = Cytochrome P450 2C9 (Homo sapiens, UniProt P11712); assay: Inhibition of CYP2C9 (unknown origin); assay type: ADME
Cytochrome P450 2C9, sequence (P11712 whole entry): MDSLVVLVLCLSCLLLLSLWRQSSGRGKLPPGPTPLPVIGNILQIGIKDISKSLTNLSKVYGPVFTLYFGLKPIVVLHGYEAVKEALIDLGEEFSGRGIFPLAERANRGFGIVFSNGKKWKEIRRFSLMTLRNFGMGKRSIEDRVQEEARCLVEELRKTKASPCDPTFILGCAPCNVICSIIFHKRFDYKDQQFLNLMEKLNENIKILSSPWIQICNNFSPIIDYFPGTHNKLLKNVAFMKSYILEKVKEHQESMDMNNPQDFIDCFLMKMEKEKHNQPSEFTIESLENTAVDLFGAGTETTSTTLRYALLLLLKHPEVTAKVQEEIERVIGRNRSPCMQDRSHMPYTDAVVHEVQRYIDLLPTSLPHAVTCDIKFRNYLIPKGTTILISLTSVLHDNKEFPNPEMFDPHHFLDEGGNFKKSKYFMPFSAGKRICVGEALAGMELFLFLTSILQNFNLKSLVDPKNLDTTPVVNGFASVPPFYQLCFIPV

[14] = molecular target: Prostaglandin E2 receptor EP4 subtype (Homo sapiens, UniProt P35408); assay: Inhibition of PGE2 binding to human EP4 receptor
Prostaglandin E2 receptor EP4 subtype, sequence (P35408 whole entry): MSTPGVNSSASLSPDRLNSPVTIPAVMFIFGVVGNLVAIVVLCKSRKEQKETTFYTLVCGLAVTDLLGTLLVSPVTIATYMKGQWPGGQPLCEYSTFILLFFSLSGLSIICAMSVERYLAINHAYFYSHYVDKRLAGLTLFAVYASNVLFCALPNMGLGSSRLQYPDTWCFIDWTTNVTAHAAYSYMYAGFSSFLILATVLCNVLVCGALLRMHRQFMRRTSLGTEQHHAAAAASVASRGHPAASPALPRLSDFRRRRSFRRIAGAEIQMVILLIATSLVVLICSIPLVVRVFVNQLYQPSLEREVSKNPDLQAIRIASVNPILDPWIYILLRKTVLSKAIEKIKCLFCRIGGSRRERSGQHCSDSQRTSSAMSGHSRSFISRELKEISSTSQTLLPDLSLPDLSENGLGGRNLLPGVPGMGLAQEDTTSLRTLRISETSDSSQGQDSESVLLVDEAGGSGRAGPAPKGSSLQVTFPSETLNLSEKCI

[15] = molecular target: T1, Prostaglandin E2 receptor EP3 subtype (Homo sapiens, UniProt P43115); assay: Antagonist activity at human EP3 receptor assessed as inhibition of PGE2-induced Ca2+ mobilization by FLIPR assay; assay type: functional
T1 sequence (P43115 whole entry): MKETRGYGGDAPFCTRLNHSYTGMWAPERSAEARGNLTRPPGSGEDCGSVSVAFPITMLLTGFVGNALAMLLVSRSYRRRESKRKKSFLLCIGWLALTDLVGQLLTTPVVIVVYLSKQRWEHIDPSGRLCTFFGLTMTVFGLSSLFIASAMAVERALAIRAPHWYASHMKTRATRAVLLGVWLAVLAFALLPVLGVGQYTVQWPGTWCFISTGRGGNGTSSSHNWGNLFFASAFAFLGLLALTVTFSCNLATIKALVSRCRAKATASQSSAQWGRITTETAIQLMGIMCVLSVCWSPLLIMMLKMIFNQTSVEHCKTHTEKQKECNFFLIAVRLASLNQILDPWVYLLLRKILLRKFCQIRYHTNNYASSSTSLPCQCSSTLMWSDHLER
Procedure, shortened: (§5)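 Antagonism measured as inhibition of agonist-induced Ca2+ mobilization by FLIPR: PGE2 as agonist for human EP1 and EP3, U46619 as agonist for human TP. Values are IC50.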

[16] = molecular target: T2, Prostaglandin E2 receptor EP1 subtype (Homo sapiens, UniProt P34995); assay: Antagonist activity at human EP1 receptor assessed as inhibition of PGE2-induced Ca2+ mobilization by FLIPR assay; assay type: functional; procedure, shortened: as §5
T2 sequence (P34995 whole entry): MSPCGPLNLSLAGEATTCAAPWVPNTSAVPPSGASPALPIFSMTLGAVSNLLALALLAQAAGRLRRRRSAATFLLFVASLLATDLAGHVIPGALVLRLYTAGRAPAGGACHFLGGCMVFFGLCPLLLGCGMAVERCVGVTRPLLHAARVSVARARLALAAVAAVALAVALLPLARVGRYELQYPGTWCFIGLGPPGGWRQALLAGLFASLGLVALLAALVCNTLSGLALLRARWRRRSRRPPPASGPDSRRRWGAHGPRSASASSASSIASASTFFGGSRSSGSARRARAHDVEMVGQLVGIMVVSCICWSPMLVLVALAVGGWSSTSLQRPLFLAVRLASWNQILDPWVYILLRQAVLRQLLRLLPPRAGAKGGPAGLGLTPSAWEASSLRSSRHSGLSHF

[17] = molecular target: T3, Prostaglandin D2 receptor (Homo sapiens, UniProt Q13258); assay: Inhibition of PGD2 binding to human DP1 receptor
T3 sequence (Q13258 whole entry): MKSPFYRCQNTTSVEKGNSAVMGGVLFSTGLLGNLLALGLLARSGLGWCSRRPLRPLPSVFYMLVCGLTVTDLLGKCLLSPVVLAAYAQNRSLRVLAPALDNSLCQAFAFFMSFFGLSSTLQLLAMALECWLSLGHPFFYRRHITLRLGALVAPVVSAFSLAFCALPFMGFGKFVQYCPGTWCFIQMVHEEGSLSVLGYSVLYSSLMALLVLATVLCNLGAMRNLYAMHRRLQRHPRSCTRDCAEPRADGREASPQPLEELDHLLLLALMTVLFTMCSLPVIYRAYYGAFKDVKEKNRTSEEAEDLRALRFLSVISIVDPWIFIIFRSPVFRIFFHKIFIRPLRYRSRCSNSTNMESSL

[18] = molecular target: T4, Prostaglandin D2 receptor 2 (Homo sapiens, UniProt Q9Y5Y4); assay: Displacement of [3H]PGD2 from human CRTh2 receptor
T4 sequence (Q9Y5Y4 whole entry): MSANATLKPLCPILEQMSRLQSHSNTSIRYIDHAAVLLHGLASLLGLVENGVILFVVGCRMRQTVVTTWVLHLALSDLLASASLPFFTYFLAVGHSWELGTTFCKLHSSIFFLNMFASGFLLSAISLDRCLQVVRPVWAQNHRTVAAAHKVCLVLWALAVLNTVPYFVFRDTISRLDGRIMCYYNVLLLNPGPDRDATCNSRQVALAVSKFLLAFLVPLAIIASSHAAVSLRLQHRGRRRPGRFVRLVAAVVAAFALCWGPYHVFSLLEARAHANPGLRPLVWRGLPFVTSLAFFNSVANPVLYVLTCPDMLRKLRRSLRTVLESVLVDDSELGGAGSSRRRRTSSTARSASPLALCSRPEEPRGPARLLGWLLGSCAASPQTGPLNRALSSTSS
Procedure, shortened: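 Human CRTh2 binding assay run in assay buffer. IC50 reported as the mean of at least three experiments.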

[19] = molecular target: T4, Prostaglandin D2 receptor 2; assay: Displacement of [3H]PGD2 from human CRTh2 receptor in presence of human serum albumin
Procedure, shortened: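 Human CRTh2 binding assay run with 0.5% human serum albumin added to the assay buffer to mimic binding to blood proteins. IC50 is reported as the mean of at least three experiments.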

[20] = molecular target: Prostaglandin E2 receptor EP2 subtype (Homo sapiens, UniProt P43116); assay: Inhibition of PGE2 binding to human EP2 receptor
Prostaglandin E2 receptor EP2 subtype, sequence (P43116 whole entry): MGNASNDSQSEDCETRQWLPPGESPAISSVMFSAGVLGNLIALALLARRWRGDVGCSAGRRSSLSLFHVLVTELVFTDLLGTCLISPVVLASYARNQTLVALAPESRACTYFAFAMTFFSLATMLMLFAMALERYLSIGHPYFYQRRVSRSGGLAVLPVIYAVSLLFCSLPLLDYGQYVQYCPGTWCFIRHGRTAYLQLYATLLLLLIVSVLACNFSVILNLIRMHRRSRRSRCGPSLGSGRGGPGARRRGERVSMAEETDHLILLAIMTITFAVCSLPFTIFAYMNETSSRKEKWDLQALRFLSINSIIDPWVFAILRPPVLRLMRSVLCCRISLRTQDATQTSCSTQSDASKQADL

[21] = molecular target: T4, Prostaglandin D2 receptor 2; assay: Antagonist activity at PGD2-induced human CRTh2 receptor activation expressed in HEK293 cells assessed as intracellular Ca2+ liberation by FLIPR assay; assay type: functional, cell-based
Procedure, shortened: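 HEK-293 cells stably expressing human CRTh2 were stimulated with PGD2. Antagonism of intracellular Ca2+ liberation was read by FLIPR. IC50 is the mean of at least three experiments.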

Thromboxane A2 receptor = molecular target: T5, Thromboxane A2 receptor (Homo sapiens, UniProt P21731); assay: Antagonist activity at human TP2 receptor assessed as inhibition of U46619-induced Ca2+ mobilization by FLIPR assay; assay type: functional; procedure, shortened: as §5
T5 sequence (P21731 whole entry): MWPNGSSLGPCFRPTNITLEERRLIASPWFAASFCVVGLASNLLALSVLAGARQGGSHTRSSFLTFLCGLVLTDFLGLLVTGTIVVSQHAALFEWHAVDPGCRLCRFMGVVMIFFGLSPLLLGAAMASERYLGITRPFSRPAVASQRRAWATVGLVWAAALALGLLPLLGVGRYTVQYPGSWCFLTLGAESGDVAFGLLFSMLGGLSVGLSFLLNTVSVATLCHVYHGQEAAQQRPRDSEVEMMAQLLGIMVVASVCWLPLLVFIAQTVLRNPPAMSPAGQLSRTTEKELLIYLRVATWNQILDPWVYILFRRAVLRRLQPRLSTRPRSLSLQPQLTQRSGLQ

- bioavailability [1]: 14%
- Vd [2]: 0.5 L/kg
- half-life [3]: 2.3 h
- clearance [4]: 4.6 mL/min/kg
- Cmax [5]: 600 ng/mL
- AUC(0-t) [6]: 6300 ng·h/mL
- remaining at 4 h [7]: 100%
- remaining at 1 h [8]: 100%
- solubility [9]: 515 µg/mL (≈ 1540 µM)
- solubility [10]: 810 µg/mL (≈ 2420 µM)
- solubility [11]: 64 µg/mL (≈ 191 µM)
- remaining at 4 h [12]: 90%
- remaining at 4 h [13]: 90%
- IC50 (Cytochrome P450 2D6): > 50 µM
- IC50 (Cytochrome P450 3A4): > 50 µM
- IC50 (Cytochrome P450 2C9): > 15 µM
- IC50 [14]: > 10 µM
- IC50 [15]: > 10 µM
- IC50 [16]: > 10 µM
- IC50 [17]: > 10 µM
- IC50 [18]: 0.017 µM
- IC50 [19]: 0.015 µM
- IC50 [20]: > 10 µM
- IC50 [21]: 0.17 µM
- IC50 (Thromboxane A2 receptor): > 25 µM
SMILES: O=C(O)Cn1c2c(c3ccccc31)CN(C(=O)c1ccccc1)CC2

- IC50 [18]: 0.43 µM
SMILES: N#C/C(=C\c1cn(CC(=O)O)c2ccccc12)C(=O)Nc1ccccc1

- IC50 [18]: 5.9 µM
SMILES: N#C/C(=C\c1cn(CCC(=O)O)c2ccccc12)C(=O)Nc1ccccc1

- IC50 [18]: 2.6 µM
SMILES: N#C/C(=C\c1cn(CCCC(=O)O)c2ccccc12)C(=O)Nc1ccccc1

- IC50 [18]: 0.56 µM
SMILES: O=C(O)Cn1cc(/C=C(\Cl)C(=O)Nc2ccccc2)c2ccccc21

- IC50 [18]: 4.4 µM
SMILES: O=C(O)Cn1cc(/C=C/C(=O)Nc2ccccc2)c2ccccc21

- IC50 [18]: 0.02 µM
SMILES: CCCCN(C(=O)/C(C#N)=C/c1cn(CC(=O)O)c2ccccc12)c1ccccc1

- IC50 [18]: 0.03 µM
SMILES: N#C/C(=C\c1cn(CC(=O)O)c2ccccc12)C(=O)N(c1ccccc1)C1CCCCC1

- IC50 [18]: 0.007 µM
SMILES: N#C/C(=C\c1cn(CC(=O)O)c2ccccc12)C(=O)N1Cc2ccccc2Cc2ccccc21

The remaining lines, values behind:

SMILES: Cc1cccc2c1c(/C=C(\C#N)C(=O)N(C)c1ccccc1)cn2CC(=O)O
- IC50 [18]: 0.01 µM

SMILES: N#C/C(=C\c1cn(CC(=O)O)c2ccccc12)C(=O)Nc1cccc(Br)c1
- IC50 [18]: 0.5 µM
- IC50 [21]: 0.6 µM

SMILES: C/C(=C(/C#N)C(=O)Nc1ccccc1)c1cn(CC(=O)O)c2ccccc12
- IC50 [18]: 0.51 µM

SMILES: CN(C(=O)/C(C#N)=C/c1cn(CC(=O)O)c2ccccc12)c1ccccc1
- IC50 [18]: 0.015 µM

SMILES: N#C/C(=C\c1cn(CC(=O)O)c2ccccc12)C(=O)N(Cc1ccccc1)c1ccccc1
- IC50 [18]: 0.03 µM

SMILES: N#C/C(=C\c1cn(CC(=O)O)c2ccccc12)C(=O)N(CCc1ccccc1)c1ccccc1
- IC50 [18]: 0.01 µM

SMILES: N#C/C(=C\c1cn(CC(=O)O)c2ccccc12)C(=O)N1CCc2ccccc21
- IC50 [18]: 0.06 µM
